Key:
[1] = tested on: Mus musculus; experiment: Light […] edema caused with EMT-6 tumor at drug dose 5 umol kg e-1, at light dose 400 J cme-2, and at time period of 24 hr; + = Light edema; assay type: functional, organism-based; settings: tested as the Zn salt or complex
Summary of the method: (§1)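 Male BALB/c mice (18-22 g), depilated; 2 × 10^5 EMT-6 cells implanted intradermally on each hind thigh; used 6-8 days later (tumors 3-5 mm diameter, 2-3 mm thick). Dye in PBS given iv (2-20 µmol kg-1); 24 or 48 h later one tumor illuminated with 650-700 nm xenon-lamp light, the other left as control. Edema scored 24 h post-PDT.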

[2] = species on record: Mus musculus; experiment: Percent regression with EMT-6 Tumor in BALB/c mice at drug dose 5 umol kg e-1, at light dose 400 J cme-2, and at time period of 24 hr.
[3] = species on record: Mus musculus; experiment: (§2) Light dose to inactivate 90% of mouse mammary tumor cells (EMT-6) incubated with 1 uM dye for a period of 24 hour.; assay type: functional; settings: tested as the Zn salt or complex
Summary of the method: (§3)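 EMT-6 mouse mammary tumor cells, 15 × 10^3 per well, were grown overnight in Waymouth's with 15% FBS and incubated at 37 °C with dye at 1 µM in Waymouth's 1% FBS (1 h for line 1, 24 h for line 2). Cells were rinsed and exposed to 660-700 nm red light at 10 mW cm-2 (1.5-30 J cm-2). MTT read at 595 nm next day; LD90 extrapolated from survival curves; 8 replicates per light dose, ≥3 experiments.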

[4] = species on record: Mus musculus; experiment: Percent necrosis with EMT-6 Tumor in BALB/c mice at drug dose 5 umol kg e-1, at light dose 400 J cme-2, and at time period of 24 hr.; assay type: functional; summary of the method: as §1
[5] = species on record: Mus musculus; experiment: (§4) Light dose to inactivate 90% of mouse mammary tumor cells (EMT-6) incubated with 1 uM dye for a period of 1 hour.; assay type: functional; settings: tested as the Zn salt or complex; summary of the method: as §3
[6] = species on record: Mus musculus; experiment: Percent regression with EMT-6 Tumor in BALB/c mice at drug dose 2 umol kg e-1, at light dose 400 J cme-2, and at time period of 24 hr.; assay type: functional; summary of the method: as §1
[7] = species on record: Mus musculus; experiment: Percent necrosis with EMT-6 Tumor in BALB/c mice at drug dose 5 umol kg e-1, at light dose 300 J cme-2, and at time period of 24 hr.; assay type: functional; summary of the method: as §1
[8] = tested on: Mus musculus; experiment: Medium edema caused with EMT-6 tumor at drug dose 2 umol kg e-1, at light dose 400 J cme-2, and at time period of 24 hr.; assay type: functional, organism-based; settings: tested as the Zn salt or complex; summary of the method: as §1
[9] = species on record: Mus musculus; experiment: Percent necrosis with EMT-6 Tumor in BALB/c mice at drug dose 5 umol kg e-1, at light dose 400 J cme-2, and at time period of 48 hr.; assay type: functional; summary of the method: as §1
[10] = species on record: Mus musculus; experiment: Percent regression with EMT-6 Tumor in BALB/c mice at drug dose 5 umol kg e-1, at light dose 300 J cme-2, and at time period of 24 hr.; assay type: functional; summary of the method: as §1
[11] = species on record: Mus musculus; experiment: Percent regression with EMT-6 Tumor in BALB/c mice at drug dose 5 umol kg e-1, at light dose 400 J cme-2, and at time period of 24 hr.; assay type: functional; summary of the method: as §1
[12] = tested on: Mus musculus; experiment: Medium edema caused with EMT-6 tumor at drug dose 5 umol kg e-1, at light dose 300 J cme-2, and at time period of 24 hr.; ++ = Medium edema; assay type: functional, organism-based; settings: tested as the Zn salt or complex; summary of the method: as §1
[13] = species on record: Mus musculus; experiment: Percent necrosis with EMT-6 Tumor in BALB/c mice at drug dose 2 umol kg e-1, at light dose 400 J cme-2, and at time period of 24 hr.; assay type: functional; summary of the method: as §1
[14] = species on record: Mus musculus; experiment: Percent regression with EMT-6 Tumor in BALB/c mice at drug dose 5 umol kg e-1, at light dose 400 J cme-2, and at time period of 48 hr.; assay type: functional; summary of the method: as §1
[15] = as §2; assay type: functional; summary of the method: as §3
[16] = as §4; assay type: functional; summary of the method: as §3
[17] = tested on: Mus musculus; experiment: Medium edema caused with EMT-6 tumor at drug dose 5 umol kg e-1, at light dose 400 J cme-2, and at time period of 48 hr.; ++ = Medium edema; assay type: functional, organism-based; settings: tested as the Zn salt or complex; summary of the method: as §1
[18] = tested on: Mus musculus; experiment: Medium edema caused with EMT-6 tumor at drug dose 2 umol kg e-1, at light dose 400 J cme-2, and at time period of 24 hr.; ++ = Medium edema; assay type: functional, organism-based; settings: tested as the Zn salt or complex; summary of the method: as §1
[19] = species on record: Mus musculus; experiment: Percent necrosis with EMT-6 Tumor in BALB/c mice at drug dose 5 uMol kg e-1, at light dose 400 J cme-2, and at time period of 24 hr.; assay type: functional; summary of the method: as §1
[20] = tested on: Mus musculus; experiment: Medium edema caused with EMT-6 tumor at drug dose 2 umol kg e-1, at light dose 400 J cme-2, and at time period of 24 hr; ++ = Medium edema; assay type: functional, organism-based; settings: tested as the Zn salt or complex; summary of the method: as §1
[21] = tested on: Mus musculus; experiment: Medium edema caused with EMT-6 tumor at drug dose 5 umol kg e-1, at light dose 400 J cme-2, and at time period of 48 hr; ++ = Medium edema; assay type: functional, organism-based; settings: tested as the Zn salt or complex; summary of the method: as §1
[22] = tested on: Mus musculus; experiment: Medium edema caused with EMT-6 tumor at drug dose 5 umol kg e-1, at light dose 400 J cme-2, and at time period of 24 hr; ++ = Medium edema; assay type: functional, organism-based; settings: tested as the Zn salt or complex; summary of the method: as §1
[23] = tested as the Zn salt or complex

Row | SMILES | Regression response [6] [%] | Necrosis response [7] [%] | Necrosis response [9] [%] | Regression response [10] [%] | Regression response [11] [%] | Necrosis response [13] [%] | Regression response [14] [%] | LD90 [15] [J cm**-2] | Necrosis response [4] [%] | LD90 [16] [J cm**-2] | further results
1 | O=S(=O)(O)c1ccc2c(c1)-c1nc-2nc2[nH]c(nc3nc(nc4[nH]c(n1)c1ccc(S(=O)(=O)O)cc41)-c1nc(-c4ccccc4)c(-c4ccccc4)nc1-3)c1ccc(S(=O)(=O)O)cc21 |  |  |  |  |  |  |  |  |  |  | Edema [1]: Light edema; Regression response [2, 23]: 0%; LD90 [3]: 19.5 J cm··-2; Necrosis response [4, 23]: 25%; LD90 [5]: > 30 J cm··-2
2 | CC(C)(C)c1ccc2c(c1)-c1nc-2nc2[n-]c(nc3nc(nc4[n-]c(n1)c1cc(S(=O)(=O)O)ccc41)-c1cc(S(=O)(=O)O)ccc1-3)c1cc(S(=O)(=O)O)ccc21.[Zn+2] | 33 | 12 | 37 | 0 | 90 | 50 | 37 | 2.5 | 100 | >30 | Edema [8]: Medium edema; Edema [12]: Medium edema
3 | O=S(=O)(O)c1ccc2c(c1)-c1nc-2nc2[n-]c(nc3nc(nc4[n-]c(n1)c1ccc(S(=O)(=O)O)cc41)-c1ccc(S(=O)(=O)O)cc1-3)c1ccc(S(=O)(=O)O)cc21.[Zn+2] | 12 |  | 50 |  |  | 12 | 38 | 14 | 91 | >30 | Edema [17]: Medium edema; Edema [18]: Medium edema; Regression response [19]: 91%
4 | CC(C)(C)c1ccc2cc3c(cc2c1)-c1nc-3nc2[n-]c(nc3nc(nc4[n-]c(n1)c1cc(S(=O)(=O)O)ccc41)-c1cc(S(=O)(=O)O)ccc1-3)c1cc(S(=O)(=O)O)ccc21.[Zn+2] | 60 | 71 | 87 | 43 | 86 | 60 | 87 | 2.5 | 100 | 21 | Edema [20]: Medium edema; Edema [21]: Medium edema
5 | O=S(=O)(O)c1ccc2c(c1)-c1nc-2nc2[n-]c(nc3nc(nc4[n-]c(n1)c1ccc(S(=O)(=O)O)cc41)-c1ccccc1-3)c1ccc(S(=O)(=O)O)cc21.[Zn+2] |  |  |  |  |  |  |  | 5 | 12 | 29 | Regression response [2]: 0%; Edema [22]: Medium edema

Reference: ChEMBL document CHEMBL1130245, “Syntheses and photodynamic activities of novel trisulfonated zinc phthalocyanine derivatives” (1997)
